# Laboratory results taken from ChEMBL document CHEMBL1932938, “From COX-2 inhibitor nimesulide to potent anti-cancer agent: synthesis, in vitro, in vivo and pharmacokinetic evaluation” (Eur J Med Chem, 2012).
# Columns and labels:
# SK-BR-3 [1] = test: Cell cycle arrest in human SK-BR-3 cells assessed as accumulation at Sub-G1 phase at 0.10 uM after 6 hrs using propidium iodide staining by FACS analysis; assay type: functional
# SK-BR-3 [2] = test: Cell cycle arrest in human SK-BR-3 cells assessed as accumulation at G2/M phase at 0.10 uM after 6 hrs using propidium iodide staining by FACS analysis; assay type: functional
# Method in brief: (§1)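 SKBR-3 cells in RPMI1640 with 10% heat-inactivated FBS at 37 °C and 5% CO₂ were treated for the stated times. Cells were fixed overnight in 70% EtOH at −20 °C, then stained with propidium iodide buffer (38 mM sodium citrate pH 7.5, 69 µM PI, 120 µg/mL RNase A) for 15 min at room temperature in the dark. Up to 1×10⁴ gated cells were analyzed by flow cytometry, giving percent distribution per phase.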
# SK-BR-3 [3] = test: Cell cycle arrest in human SK-BR-3 cells assessed as accumulation at G2/M phase at 0.10 uM after 12 hrs using propidium iodide staining by FACS analysis; assay type: functional; method in brief: as §1
# SK-BR-3 [4] = test: Cell cycle arrest in human SK-BR-3 cells assessed as accumulation at G2/M phase at 0.50 uM after 12 hrs using propidium iodide staining by FACS analysis; assay type: functional; method in brief: as §1
# SK-BR-3 [5] = test: Cell cycle arrest in human SK-BR-3 cells assessed as accumulation at G1 phase at 5 uM after 18 hrs using propidium iodide staining by FACS analysis; assay type: functional; method in brief: as §1
# SK-BR-3 [6] = test: Cell cycle arrest in human SK-BR-3 cells assessed as accumulation at Sub-G1 phase at 0.10 uM after 24 hrs using propidium iodide staining by FACS analysis; assay type: functional
# SK-BR-3 [7] = test: Cell cycle arrest in human SK-BR-3 cells assessed as accumulation at Sub-G1 phase at 0.25 uM after 24 hrs using propidium iodide staining by FACS analysis; assay type: functional
# SK-BR-3 [8] = test: Cell cycle arrest in human SK-BR-3 cells assessed as accumulation at S phase at 0.50 uM after 24 hrs using propidium iodide staining by FACS analysis; assay type: functional
# HOP-62 = test: Growth inhibition of human HOP62 cells after 48 hrs by SRB assay; assay type: functional
# NCI-H226 = test: Growth inhibition of human NCI-H226 cells after 48 hrs by SRB assay; assay type: functional
# HCT-116 = test: Growth inhibition of human HCT116 cells after 48 hrs by SRB assay; assay type: functional
# SF-539 = test: Growth inhibition of human SF539 cells after 48 hrs by SRB assay; assay type: functional
# MDA-MB-435 = test: Growth inhibition of human MDA-MB-435 cells after 48 hrs by SRB assay; assay type: functional
# UACC-62 = test: Growth inhibition of human UACC62 cells after 48 hrs by SRB assay; assay type: functional
# TK-10 = test: Growth inhibition of human TK10 cells after 48 hrs by SRB assay; assay type: functional
# PC-3 = test: Growth inhibition of human PC3 cells after 48 hrs by SRB assay; assay type: functional
# MDA-MB-231 = test: Growth inhibition of human MDA-MB-231 cells after 48 hrs by SRB assay; assay type: functional
# [9] = (§2) Growth inhibition of human Hs 578T cells after 48 hrs by SRB assay; assay type: functional
# Hs-578T = test: as §2; assay type: functional
# Mus musculus = test: Toxicity in BALB/c athymic nu/nu mouse xenografted with human HT-29 cells assessed as effect on body weight at 5 mg/kg/day, ip administered 5 times per week for 3 weeks; assay type: organism-based; set-up: route intraperitoneal; conditions: in vivo, 504 h
# Method in brief: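 BALB/c nu/nu mice, three per group, each inoculated s.c. with HT29 cells in Matrigel at two sites. Dosing began once tumors reached about 200 mm³: 5 mg/kg/d i.p., five times weekly for three weeks, in sesame oil with 1% DMSO. Controls received vehicle only. Body weight was recorded weekly.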
# [10] = Cmax in Sprague-Dawley rat plasma at 20 mg/kg, ip; assay type: ADME, organism-based; set-up: dose 20 mg/kg, route intraperitoneal
# Method in brief: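 Male Sprague–Dawley rats (300–350 g, n=3), fasted overnight, received one i.p. dose in PBS with 0.1% Tween80 and 20% DMSO. Blood (150 µL) was drawn from saphenous and femoral veins into heparinized tubes at 0–24 h, and plasma was stored at –20 °C. Samples underwent tert-butyl methyl ether/n-hexane extraction, then C18 isocratic LC-MS/MS in MRM mode with an internal standard; the method was validated over 0.1–100 ng/mL.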
# [11] = AUC (0 to t) in Sprague-Dawley rat at 20 mg/kg, ip; assay type: ADME, organism-based; set-up: dose 20 mg/kg, route intraperitoneal; conditions: plasma
# Method in brief: (§3)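 Male Sprague–Dawley rats (300–350 g), n=3, fasted overnight with water available, given a single 20 mg/kg i.p. dose in PBS with 0.1% Tween80 and 20% DMSO. Blood drawn into heparinized tubes at 0, 0.25, 0.5, 1, 2, 4, 8 and 24 h. Plasma measured by LC-MS/MS against an internal standard. Parameters from non-compartmental analysis.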
# [12] = Apparent volume of distribution during terminal phase in Sprague-Dawley rat at 20 mg/kg, ip; assay type: ADME, organism-based; set-up: dose 20 mg/kg, route intraperitoneal; conditions: in vivo, read-out: Vz/F; method in brief: as §3
# [13] = Apparent oral clearance in Sprague-Dawley rat at 20 mg/kg, ip; assay type: ADME, organism-based; set-up: dose 20 mg/kg; conditions: in vivo; method in brief: as §3
# SK-BR-3 [14] = test: Cell cycle arrest in human SK-BR-3 cells assessed as accumulation at S phase at 0.50 uM after 3 hrs using propidium iodide staining by FACS analysis; assay type: functional
# SK-BR-3 [15] = test: Cell cycle arrest in human SK-BR-3 cells assessed as accumulation at G2/M phase at 0.25 uM after 3 hrs using propidium iodide staining by FACS analysis; assay type: functional; method in brief: as §1
# SK-BR-3 [16] = test: Cell cycle arrest in human SK-BR-3 cells assessed as accumulation at G1 phase at 0.25 uM after 3 hrs using propidium iodide staining by FACS analysis; assay type: functional; method in brief: as §1
# SK-BR-3 [17] = test: Cell cycle arrest in human SK-BR-3 cells assessed as accumulation at G1 phase at 0.25 uM after 6 hrs using propidium iodide staining by FACS analysis; assay type: functional; method in brief: as §1
# SK-BR-3 [18] = test: Cell cycle arrest in human SK-BR-3 cells assessed as accumulation at S phase at 0.50 uM after 6 hrs using propidium iodide staining by FACS analysis; assay type: functional
# SK-BR-3 [19] = test: Cell cycle arrest in human SK-BR-3 cells assessed as accumulation at G2/M phase at 0.50 uM after 6 hrs using propidium iodide staining by FACS analysis; assay type: functional; method in brief: as §1
# SK-BR-3 [20] = test: Cell cycle arrest in human SK-BR-3 cells assessed as accumulation at Sub-G1 phase at 0.10 uM after 12 hrs using propidium iodide staining by FACS analysis; assay type: functional
structure (smiles),measurement,setting,value
Cc1ccc(C)c(COc2cc(NC(=O)c3ccc4c(c3)OCO4)ccc2N(C)S(C)(=O)=O)c1,Activity,SK-BR-3 [1],3.6%
same,Activity,SK-BR-3 [2],9.07%
same,Activity,SK-BR-3 [3],12.05%
same,Activity,SK-BR-3 [4],24.26%
same,Activity,SK-BR-3 [5],63.55%
same,Activity,SK-BR-3 [6],11.78%
same,Activity,SK-BR-3 [7],24.95%
same,Activity,SK-BR-3 [8],11.21%
same,growth inhibition (GI),HOP-62,Dose-dependent effect
same,GI50,"HOP-62; HOP-62, 48 h",0.329 µM
same,TGI,"HOP-62; HOP-62, 48 h",> 100 µM
same,CC50,"HOP-62; HOP-62, 48 h, read-out: LC50 (the source's name)",> 100 µM
same,growth inhibition (GI),NCI-H226,Dose-dependent effect
same,GI50,"NCI-H226; NCI-H226, 48 h",0.686 µM
same,TGI,"NCI-H226; NCI-H226, 48 h",> 100 µM
same,CC50,"NCI-H226; NCI-H226, 48 h, read-out: LC50 (the source's name)",> 100 µM
same,growth inhibition (GI),HCT-116,Dose-dependent effect
same,TGI,"HCT-116; HCT-116, 48 h",1.02 µM
same,CC50,"HCT-116; HCT-116, 48 h, read-out: LC50 (the source's name)",> 100 µM
same,growth inhibition (GI),SF-539,Dose-dependent effect
same,GI50,"SF-539; SF-539, 48 h",0.125 µM
same,CC50,"SF-539; SF-539, 48 h, read-out: LC50 (the source's name)",> 100 µM
same,growth inhibition (GI),MDA-MB-435,Dose-dependent effect
same,GI50,"MDA-MB-435; MDA-MB-435, 48 h",0.0285 µM
same,TGI,"MDA-MB-435; MDA-MB-435, 48 h",0.0914 µM
same,CC50,"MDA-MB-435; MDA-MB-435, 48 h, read-out: LC50 (the source's name)",> 100 µM
same,growth inhibition (GI),UACC-62,Dose-dependent effect
same,GI50,"UACC-62; UACC-62, 48 h",0.414 µM
same,TGI,"UACC-62; UACC-62, 48 h",> 100 µM
same,CC50,"UACC-62; UACC-62, 48 h, read-out: LC50 (the source's name)",> 100 µM
same,growth inhibition (GI),TK-10,Dose-dependent effect
same,GI50,"TK-10; TK-10, 48 h",0.354 µM
same,TGI,"TK-10; TK-10, 48 h",> 100 µM
same,CC50,"TK-10; TK-10, 48 h, read-out: LC50 (the source's name)",> 100 µM
same,growth inhibition (GI),PC-3,Dose-dependent effect
same,GI50,"PC-3; PC-3, 48 h",0.0677 µM
same,TGI,"PC-3; PC-3, 48 h",> 100 µM
same,growth inhibition (GI),MDA-MB-231,Dose-dependent effect
same,GI50,"MDA-MB-231; MDA-MB-231, 48 h",0.256 µM
same,TGI,"MDA-MB-231; MDA-MB-231, 48 h",0.926 µM
same,CC50,"MDA-MB-231; MDA-MB-231, 48 h, read-out: LC50 (the source's name)",> 100 µM
same,GI50,[9],0.087 µM
same,CC50,[9]; read-out: LC50 (the source's name),> 100 µM
same,growth inhibition (GI),Hs-578T,Dose-dependent effect
same,Activity,Mus musculus,Non-toxic
same,Cmax,[10],1500 ng/mL
same,AUC(0-t),[11],16300 ng·h/mL
same,Vd/F,[12],2.16 L/kg
same,CL/F,[13],8 mL/min
same,Activity,SK-BR-3 [14],17.76%
same,Activity,SK-BR-3 [15],10.77%
same,Activity,SK-BR-3 [16],69.63%
same,Activity,SK-BR-3 [17],72.21%
same,Activity,SK-BR-3 [18],14.73%
same,Activity,SK-BR-3 [19],13.9%
same,Activity,SK-BR-3 [20],5.27%
